Measured values from ChEMBL document CHEMBL2057168, “(1aR,5aR)1a,3,5,5a-Tetrahydro-1H-2,3-diaza-cyclopropa[a]pentalene-4-carboxylic acid (MK-1903): a potent GPR109a agonist that lowers free fatty acids in humans” (J Med Chem, 2012).
Active and inactive are the calls of the source. No cut-off for these calls is given here.

Tests used:
[1] = biological target: Hydroxycarboxylic acid receptor 3 (Homo sapiens) (UniProt P49019); test: Agonist activity at human GPR109b assessed as decrease in forskolin-stimulated cAMP production by HTRF assay; format: functional
Hydroxycarboxylic acid receptor 3 (Homo sapiens), sequence (P49019 whole entry): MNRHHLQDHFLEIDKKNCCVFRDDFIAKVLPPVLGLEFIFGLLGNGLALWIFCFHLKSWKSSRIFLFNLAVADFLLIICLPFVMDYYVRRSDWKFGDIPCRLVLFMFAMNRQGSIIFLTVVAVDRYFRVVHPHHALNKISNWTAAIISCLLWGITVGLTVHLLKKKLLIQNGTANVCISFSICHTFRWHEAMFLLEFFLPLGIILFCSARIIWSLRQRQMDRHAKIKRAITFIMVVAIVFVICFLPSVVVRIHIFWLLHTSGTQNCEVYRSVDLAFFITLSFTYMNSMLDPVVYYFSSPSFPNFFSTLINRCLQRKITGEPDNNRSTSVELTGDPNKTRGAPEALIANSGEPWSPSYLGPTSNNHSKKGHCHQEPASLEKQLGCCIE

[2] = test system: Mus musculus; test: Dose normalized AUC in po dosed mouse; format: ADME, organism-based; details: in vivo
[3] = Oral bioavailability in mouse; format: ADME, organism-based; details: in vivo
[4] = test system: Rattus norvegicus; test: Dose normalized Cmax in Sprague-Dawley rat at 10 mg/kg, po; format: ADME, organism-based; parameters: dose 10 mg/kg, route oral; details: in vivo
Procedure, shortened: (§1)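 Male Sprague-Dawley rats were dosed at 10 mg/kg po or 2 mg/kg iv in 80% PEG400/20% phosphate-buffered saline, fasted overnight before the oral dose. Jugular blood was sampled serially from 0.25 to 21 h over 24 h, and heparinized plasma was prepared. Drug was assayed by HPLC/MS/MS (quantitation range 1–2000 ng/mL).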

[5] = Oral bioavailability in Sprague-Dawley rat at 10 mg/kg; format: ADME, organism-based; details: in vivo; procedure, shortened: as §1
[6] = test system: Canis familiaris; test: Dose normalized Cmax in po dosed dog; format: ADME, organism-based, Canis lupus familiaris; details: in vivo
[7] = test system: Homo sapiens; test: Antidyslipedic activity in human assessed as decrease in free fatty acid level at 50 to 200 mg, po administered as a single dose measured after 8 hrs relative to placebo control; format: functional, organism-based
[8] = test system: Homo sapiens; test: Activation of GPR109a receptor in human assessed as PGD2 metabolite level in urine at 10 to >10 mg, po; format: functional, organism-based
[9] = AUC (0 to 12 hrs) in human at 50 mg, po BID administered on day 1 followed by 2-day wash out period after which dosing continued up to day 11 measured on day 4; format: ADME, organism-based; parameters: time < 12 hr, dose 50 mg, route oral; details: plasma
Procedure, shortened: (§2)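 Double-blind, placebo-controlled, randomized dose-escalation study in healthy male volunteers, six cohorts of eight (six active, two placebo). Oral dose on day 1, two-day washout, then dosing days 4–11; the 200 mg qd cohort was titrated over days 1–4. Venous blood taken predose and at 0.5–12 h on days 1, 4 and 11; plasma drug measured. τ 12 h (bid), 24 h (qd), 8 h (tid), 6 h (qid).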

[10] = AUC (0 to 12 hrs) in human at 100 mg, po BID administered on day 1 followed by 2-day wash out period after which dosing continued up to day 11 measured on day 1; format: ADME, organism-based; parameters: dose 100 mg, time < 12 hr, route oral; details: plasma; procedure, shortened: as §2
[11] = AUC (0 to 12 hrs) in human at 100 mg, po BID administered on day 1 followed by 2-day wash out period after which dosing continued up to day 11 measured on day 11; format: ADME, organism-based; parameters: time < 12 hr, dose 100 mg, route oral; details: plasma; procedure, shortened: as §2
[12] = AUC (0 to 8 hrs) in human at 150 mg, po TID administered on day 1 followed by 2-days wash out period after which dosing continued up to day 11 measured on day 11; format: ADME, organism-based; parameters: time < 8 hr, dose 150 mg, route oral; details: plasma; procedure, shortened: as §2
[13] = AUC (0 to 24 hrs) in human at titreated po dose administered from day 1 to 4 followed by 200 mg, po QD administered up to day 11 measured on day 4; format: ADME, organism-based; parameters: dose 200 mg, time < 24 hr, route oral; details: plasma; procedure, shortened: as §2
[14] = Tmax in human at 175 mg, po QID administered on day 1 followed by 2-days wash out period after which dosing continued up to day 11 measured on day 1; format: ADME, organism-based; details: in vivo
Procedure, shortened: (§3)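 Double-blind, placebo-controlled, randomized multiple oral dose study in healthy male volunteers (cohorts of eight; six active, two placebo). Dose given on day 1, then a two-day washout, then dosing days 4–11; for the QD arm, subjects were titrated over days 1–4. Venous plasma sampled predose and 0.5, 1, 1.5, 2, 4, 6, 8, 10, 12 h postdose on days 1, 4 and 11. Tmax reported as median (min–max).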

[15] = Apparent half life in human at 100 mg, po BID administered on day 1 followed by 2-day wash out period after which dosing continued up to day 11 measured on day 11; format: ADME, organism-based; details: in vivo, read-out: t1/2(app) (converted); procedure, shortened: as §2
[16] = Apparent half life in human at 150 mg, po TID administered on day 1 followed by 2-day wash out period after which dosing continued up to day 11 measured on day 11; format: ADME, organism-based; details: in vivo, read-out: t1/2(app) (converted); procedure, shortened: as §2
[17] = Drug excretion in human urine assessed as unchanged drug at 50 to 150 mg, po BID in administered on day 1 followed by 2-days wash out period after which dosing continued up to day 11; format: ADME, organism-based; details: read-out: Ae
[18] = test system: Homo sapiens; test: Toxicity in human assessed as occurrence of flushing administered as single dose; format: organism-based; details: in vivo
Procedure, shortened: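 Healthy volunteers scored subject-reported flushing with a flushing symptoms questionnaire after single oral doses and during repeat divided daily dosing.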

[19] = test system: Homo sapiens; test: Toxicity in dyslipedimc patient assessed as flushing at 150 mg administered TID during four week study; format: organism-based; details: in vivo
[20] = test system: Homo sapiens; test: Antidyslipidemic activity in dyslipidemia patient assessed as change in triglyceride level at 150 mg administered TID during four week study relative to control; format: functional
[21] = Cmax in human at 50 mg, po BID administered on day 1 followed by 2-day wash out period after which dosing continued up to day 11 measured on day 1; format: ADME, organism-based; parameters: dose 50 mg, route oral; details: in vivo
Procedure, shortened: (§4)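 Healthy male volunteers took part in a double-blind, randomized, placebo-controlled dose-escalation study, with cohorts of 8 (6 on drug, 2 on placebo). Each subject got an oral dose on day 1, then a 2-day washout, then dosing on days 4–11. The 200 mg qd group was titrated over days 1–4. Venous plasma was sampled predose and 0.5–12 h postdose on days 1, 4 and 11, and predose on days 5–10 for troughs.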

[22] = Cmax in human at 100 mg, po BID administered on day 1 followed by 2-day wash out period after which dosing continued up to day 11 measured on day 1; format: ADME, organism-based; parameters: dose 100 mg, route oral; details: in vivo; procedure, shortened: as §2
[23] = Cmax in human at 100 mg, po BID administered on day 1 followed by 2-day wash out period after which dosing continued up to day 11 measured on day 11; format: ADME, organism-based; parameters: dose 100 mg, route oral; details: in vivo; procedure, shortened: as §2
[24] = Cmax in human at 150 mg, po TID administered on day 1 followed by 2-days wash out period after which dosing continued up to day 11 measured on day 1; format: ADME, organism-based; parameters: dose 150 mg, route oral; details: in vivo; procedure, shortened: as §4
[25] = Cmax in human at 150 mg, po TID administered on day 1 followed by 2-days wash out period after which dosing continued up to day 11 measured on day 4; format: ADME, organism-based; parameters: dose 150 mg, route oral; details: in vivo; procedure, shortened: as §4
[26] = Cmax in human at 175 mg, po QID administered on day 1 followed by 2-days wash out period after which dosing continued up to day 11 measured on day 4; format: ADME, organism-based; parameters: dose 175 mg, route oral; details: in vivo; procedure, shortened: as §4
[27] = Cmin in human at 50 mg, po BID administered on day 1 followed by 2-day wash out period after which dosing continued up to day 11 measured on day 4 at 12 hrs; format: ADME, organism-based; details: in vivo, read-out: Cmin; procedure, shortened: as §4
[28] = Cmin in human at 150 mg, po BID administered on day 1 followed by 2-day wash out period after which dosing continued up to day 11 measured on day 1 at 12 hrs; format: ADME, organism-based; details: in vivo, read-out: Cmin; procedure, shortened: as §4
[29] = Cmin in human at 150 mg, po BID administered on day 1 followed by 2-day wash out period after which dosing continued up to day 11 measured on day 4 at 12 hrs; format: ADME, organism-based; details: in vivo, read-out: Cmin; procedure, shortened: as §4
[30] = Cmin in human at 150 mg, po TID administered on day 1 followed by 2-days wash out period after which dosing continued up to day 11 measured on day 11 at 8 hrs; format: ADME, organism-based; details: in vivo, read-out: Cmin; procedure, shortened: as §4
[31] = Cmin in human at 175 mg, po QID administered on day 1 followed by 2-days wash out period after which dosing continued up to day 11 measured on day 1 at 6 hrs; format: ADME, organism-based; details: in vivo, read-out: Cmin; procedure, shortened: as §4
[32] = Tmax in human at 150 mg, po BID administered on day 1 followed by 2-day wash out period after which dosing continued up to day 11 measured on day 4; format: ADME, organism-based; details: in vivo; procedure, shortened: as §3

For `O=C(O)c1n[nH]c2c1C[C@H]1C[C@@H]21`, the Activity [1] was “inactive”, the AUC/dose [2] was 4.1 µM·kg·h/mg and the bioavailability [3] was 40%. It also gave a Cmax/dose [4] of 3.7 µM·kg/mg, a bioavailability [5] of 83% and a Cmax/dose [6] of 17.5 µM·kg/mg. For the same compound, the Activity [7] was “inactive”, the Activity [8] was “Active” and the AUC at 12 h [9] was 26.1 nM·h. For the same compound, the AUC at 12 h [10] was 72.8 nM·h, the AUC at 12 h [11] was 61.1 nM·h and the AUC at 8 h [12] was 87.9 nM·h. For the same compound, the AUC at 24 h [13] was 114 nM·h, the Tmax [14] was 1.25 h and the half-life [15] was 2.2 h. For the same compound, the half-life [16] was 11 h, the dose excreted [17] was 70% and the Activity [18] was “Dose-dependent effect”. The Activity [19] was “Non-toxic”, the Activity [20] was -10.3% and the Cmax [21] was 12.3 nM. For the same compound, the Cmax [22] was 31.5 nM, the Cmax [23] was 32.5 nM and the Cmax [24] was 48400 nM. It also gave a Cmax [25] of 52.6 nM, a Cmax [26] of 49.9 nM and a concentration at 12 h [27] of 0.023 nM. For the same compound, the concentration at 12 h [28] was 0.316 nM, the concentration at 12 h [29] was 0.241 nM and the concentration at 8 h [30] was 0.708 nM. It also gave a concentration at 6 h [31] of 4.01 nM and a Tmax [32] of 1.5 h.
